Measurements as given in ChEMBL document CHEMBL1938297, “Synthesis, radiofluorination and pharmacological evaluation of a fluoromethyl spirocyclic PET tracer for central σ1 receptors and comparison with fluoroalkyl homologs” (Bioorg Med Chem, 2012).

How the values were obtained:
Spleen [1] = experiment: Biodistribution in CD1 mouse spleen at 300 kBq, iv after 5 mins by gamma counting; type: ADME, organism-based; settings: in vivo
In short: (§1)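 Female CD-1 mice received the 18F tracer iv at 300 kBq in 0.9% NaCl containing 5% ethanol; 3–6 animals per time point (5, 30, 60, 120 min p.i.). Animals anaesthetized, blood and urine collected, killed by cervical luxation, organs dissected and weighed, counted in calibrated gamma counter. %ID/g = tissue counts / initial dose counts / tissue weight; mean with SD.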

Brain [2] = experiment: Biodistribution in CD1 mouse brain at 300 kBq, iv after 5 mins by gamma counting; type: ADME, organism-based; settings: in vivo
In short: (§2)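 Female CD-1 mice received [18F]1 (300 kBq) i.v.; 3–6 animals per time point anesthetized at 5, 30, 60 or 120 min p.i., blood and urine collected, animals euthanized by cervical dislocation, organs dissected and weighed. Radioactivity counted in a calibrated gamma counter; % ID/g = tissue counts / initial dose counts / tissue weight; means with SD.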

Femur [3] = experiment: Biodistribution in CD1 mouse femur at 300 kBq, iv after 120 mins by gamma counting; type: ADME, organism-based; settings: in vivo, 2 h; in short: as §2
Stomach [4] = experiment: Biodistribution in CD1 mouse stomach at 300 kBq, iv after 30 mins by gamma counting; type: ADME, organism-based; settings: in vivo, 0.5 h; in short: as §1
Femur [5] = experiment: Biodistribution in CD1 mouse flushed femur at 300 kBq, iv after 5 mins by gamma counting; type: ADME, organism-based; settings: in vivo; in short: as §2
[6] = n-Octanol-phosphate-saline solution partition coefficient, log D of the compound at pH 7.2 by shake-flask method; type: physicochemical
In short: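 Shake-flask distribution of the radioligand between n-octanol and aqueous buffer at pH 7.2, either phosphate buffer or phosphate-saline; n = 3.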

Cerebellum [7] = experiment: Biodistribution in CD1 mouse cerebellum at 300 kBq, iv after 30 mins by gamma counting; type: ADME, organism-based; settings: in vivo, 0.5 h; in short: as §2
Stomach [8] = experiment: Biodistribution in CD1 mouse stomach at 300 kBq, iv after 60 mins by gamma counting; type: ADME, organism-based; settings: in vivo, 1 h; in short: as §1
Urinary bladder [9] = experiment: Biodistribution in CD1 mouse bladder at 300 kBq, iv after 5 mins by gamma counting; type: ADME, organism-based; settings: in vivo; in short: as §2
Mus musculus [10] = experiment: Biodistribution in CD1 mouse thymus at 300 kBq, iv after 120 mins by gamma counting; type: ADME, organism-based; settings: in vivo, 2 h; in short: as §1
Mus musculus [11] = experiment: Biodistribution in CD1 mouse thymus at 300 kBq, iv after 5 mins by gamma counting; type: ADME, organism-based; settings: in vivo; in short: as §1
Stomach [12] = experiment: Biodistribution in CD1 mouse stomach at 300 kBq, iv after 5 mins by gamma counting; type: ADME, organism-based; settings: in vivo; in short: as §1
[13] = Biodistribution in CD1 mouse urine at 300 kBq, iv after 5 mins by gamma counting; type: ADME, organism-based; settings: in vivo
In short: (§3)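 Female CD-1 mice received 300 kBq of the radiotracer i.v.; 3–6 animals per time point were anaesthetised at 5, 30, 60 or 120 min p.i. Blood and urine were collected, animals were killed by cervical dislocation, and organs were dissected and weighed. Activity was counted in a calibrated gamma counter and expressed as % injected dose per g wet tissue, mean with SD.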

Mus musculus [14] = experiment: Biodistribution in CD1 mouse lateral periaqueductal gray in brain saggital section at 24 MBq, iv at 45 mins by autoradiography; type: ADME, organism-based; settings: in vivo, 0.75 h
In short: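 Ex vivo autoradiography: female CD-1 mouse given 18F tracer iv (24 MBq), killed 45 min p.i.; brain hemispheres frozen in isopentane (−35 °C), 12 µm sagittal cryostat sections thaw-mounted, air-dried and exposed to 18F-sensitive phosphor screens. Regional uptake compared with anterior olfactory bulb as nontarget region (target-to-nontarget ratio).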

Mus musculus [15] = experiment: Biodistribution in CD1 mouse eye at 300 kBq, iv after 60 mins by gamma counting; type: ADME, organism-based; settings: in vivo, 1 h; in short: as §2
Muscle tissue [16] = experiment: Biodistribution in CD1 mouse muscle at 300 kBq, iv after 60 mins by gamma counting; type: ADME, organism-based; settings: in vivo, 1 h; in short: as §1
Muscle tissue [17] = experiment: Biodistribution in CD1 mouse muscle at 300 kBq, iv after 30 mins by gamma counting; type: ADME, organism-based; settings: in vivo, 0.5 h; in short: as §1
Spleen [18] = experiment: Biodistribution in CD1 mouse spleen at 300 kBq, iv after 60 mins by gamma counting; type: ADME, organism-based; settings: in vivo, 1 h; in short: as §1
Cerebellum [19] = experiment: Biodistribution in CD1 mouse cerebellum in brain saggital section at 24 MBq, iv at 45 mins by autoradiography; type: ADME, organism-based; settings: in vivo, 0.75 h
In short: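 Female CD-1 mouse given [18F]1 (24 MBq) i.v. and sacrificed at 45 min. Brain hemispheres frozen in isopentane (−35 °C), cut into 12 µm sagittal cryosections, thaw-mounted, air-dried and exposed to 18F-sensitive storage phosphor screens. Anterior olfactory bulb served as nontarget region for target-to-nontarget ratios.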

Brain [20] = experiment: Drug metabolism in CD1 mouse brain homogenates assessed as radiometabolites at 191 MBq, iv after 60 mins by radio-HPLC/TLC analysis; type: ADME, organism-based; settings: in vivo, 1 h
In short: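 Female CD-1 mice were injected with the radiotracer via the tail vein and killed at 30 or 60 min p.i. Whole brains (n = 2 per time) were homogenised in 50 mM TRIS–HCl pH 7.4 at 4 °C and extracted twice with ice-cold acetonitrile. Concentrated extracts were analysed by radio-HPLC and radio-TLC to give % parent versus radiometabolites.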

Mus musculus [21] = experiment: Biodistribution in CD1 mouse eye at 300 kBq, iv after 5 mins by gamma counting; type: ADME, organism-based; settings: in vivo; in short: as §2
Pancreas [22] = experiment: Biodistribution in CD1 mouse pancreas at 300 kBq, iv after 60 mins by gamma counting; type: ADME, organism-based; settings: in vivo, 1 h; in short: as §1
Mus musculus [23] = experiment: Biodistribution in CD1 mouse small intestine at 300 kBq, iv after 60 mins by gamma counting; type: ADME, organism-based; settings: in vivo, 1 h; in short: as §1
[24] = Biodistribution in CD1 mouse urine at 300 kBq, iv after 120 mins by gamma counting; type: ADME, organism-based; settings: in vivo, 2 h; in short: as §3
Cerebellum [25] = experiment: Biodistribution in CD1 mouse cerebellum at 300 kBq, iv after 5 mins by gamma counting; type: ADME, organism-based; settings: in vivo; in short: as §2
Brain [26] = experiment: Biodistribution in CD1 mouse brain at 300 kBq, iv after 30 mins by gamma counting; type: ADME, organism-based; settings: in vivo, 0.5 h; in short: as §2
Mus musculus [27] = experiment: Biodistribution in CD1 mouse large intestine at 300 kBq, iv after 60 mins by gamma counting; type: ADME, organism-based; settings: in vivo, 1 h; in short: as §1
[28] = Biodistribution in CD1 mouse intestinal content at 300 kBq, iv after 120 mins by gamma counting; type: ADME, organism-based, Intestine; settings: in vivo, 2 h; in short: as §1
Mus musculus [29] = experiment: Biodistribution in CD1 mouse fat at 300 kBq, iv after 60 mins by gamma counting; type: ADME, organism-based, Adipose tissue; settings: in vivo, 1 h; in short: as §2
Mus musculus [30] = experiment: Biodistribution in CD1 mouse fat at 300 kBq, iv after 120 mins by gamma counting; type: ADME, organism-based, Adipose tissue; settings: in vivo, 2 h; in short: as §2
Urinary bladder [31] = experiment: Biodistribution in CD1 mouse bladder at 300 kBq, iv after 120 mins by gamma counting; type: ADME, organism-based; settings: in vivo, 2 h; in short: as §2
Pancreas [32] = experiment: Biodistribution in CD1 mouse pancreas at 300 kBq, iv after 30 mins by gamma counting; type: ADME, organism-based; settings: in vivo, 0.5 h; in short: as §1
Urinary bladder [33] = experiment: Biodistribution in CD1 mouse bladder at 300 kBq, iv after 30 mins by gamma counting; type: ADME, organism-based; settings: in vivo, 0.5 h; in short: as §2
Muscle tissue [34] = experiment: Biodistribution in CD1 mouse muscle at 300 kBq, iv after 5 mins by gamma counting; type: ADME, organism-based; settings: in vivo; in short: as §1
Spleen [35] = experiment: Biodistribution in CD1 mouse spleen at 300 kBq, iv after 30 mins by gamma counting; type: ADME, organism-based; settings: in vivo, 0.5 h; in short: as §1
Blood = experiment: Biodistribution in CD1 mouse blood at 300 kBq, iv after 120 mins by gamma counting; type: ADME, organism-based; settings: in vivo, 2 h; in short: as §2
Mus musculus [36] = experiment: Biodistribution in CD1 mouse small intestine at 300 kBq, iv after 5 mins by gamma counting; type: ADME, organism-based; settings: in vivo; in short: as §1
Kidney = experiment: Biodistribution in CD1 mouse kidney at 300 kBq, iv after 30 mins by gamma counting; type: ADME, organism-based; settings: in vivo, 0.5 h; in short: as §1

SMILES: [18F]CC1OC2(CCN(Cc3ccccc3)CC2)c2ccccc21 (stereo not drawn)
- Drug uptake (Spleen [1]): 6.23 % ID/g
- Drug uptake (Brain [2]): 7.15 % ID/g
- Drug uptake (Femur [3]): 1.92 % ID/g
- Drug uptake (Stomach [4]): 3.52 % ID/g
- Drug uptake (Femur [5]): 2.09 % ID/g
- logD [6]: 2.39
- Drug uptake (Cerebellum [7]): 6.27 % ID/g
- Drug uptake (Stomach [8]): 1.77 % ID/g
- Drug uptake (Urinary bladder [9]): 1.51 % ID/g
- Drug uptake (Mus musculus [10]): 2.52 % ID/g
- Drug uptake (Mus musculus [11]): 3.61 % ID/g
- Drug uptake (Stomach [12]): 2.62 % ID/g
- Drug uptake [13]: 3.99 % ID/g
- Drug uptake (Mus musculus [14]): Active
- Drug uptake (Mus musculus [15]): 0.87 % ID/g
- Drug uptake (Muscle tissue [16]): 0.97 % ID/g
- Drug uptake (Muscle tissue [17]): 1.67 % ID/g
- Drug uptake (Spleen [18]): 5.3 % ID/g
- Drug uptake (Cerebellum [19]): Active
- Drug metabolism (Brain [20]): Active
- Drug uptake (Mus musculus [21]): 1.89 % ID/g
- Drug uptake (Pancreas [22]): 9.27 % ID/g
- Drug uptake (Mus musculus [23]): 23.46 % ID/g
- Drug uptake [24]: 56.46 % ID/g
- Drug uptake (Cerebellum [25]): 8.2 % ID/g
- Drug uptake (Brain [26]): 4.56 % ID/g
- Drug uptake (Mus musculus [27]): 0.92 % ID/g
- Drug uptake [28]: 1.96 % ID/g
- Drug uptake (Mus musculus [29]): 2.02 % ID/g
- Drug uptake (Mus musculus [30]): 2.08 % ID/g
- Drug uptake (Urinary bladder [31]): 5.58 % ID/g
- Drug uptake (Pancreas [32]): 16.03 % ID/g
- Drug uptake (Urinary bladder [33]): 3.86 % ID/g
- Drug uptake (Muscle tissue [34]): 2.12 % ID/g
- Drug uptake (Spleen [35]): 8.85 % ID/g
- Drug uptake (Blood): 0.15 % ID/g
- Drug uptake (Mus musculus [36]): 19.78 % ID/g
- Drug uptake (Kidney): 9.61 % ID/g
